Published values collected from several papers.
Lines come from different studies, so protocols differ.
SULT1B1: Sulfotransferase 1B1 (SULT1B1, Homo sapiens, UniProt O43704)
VIPR1: Vasoactive intestinal polypeptide receptor 1 (VIPR1, Homo sapiens, UniProt P32241)

COc1cc(Br)cc(Br)c1Oc1cc(Br)cc(Br)c1O  Km (SULT1B1; enzyme activity, substrate): 24.9 µM
COc1ncccc1-c1cnn2ccc(N3CCN(C(=O)OC(C)C)CC3)nc12  remaining binding (Bone morphogenetic protein receptor type-1B (BMPR1B, Homo sapiens, UniProt O00238); binding, competition with immobilised ligand; 1 µM): 100%
Oc1c(Br)cc(Br)cc1Oc1ccc(Br)cc1Br  Km (SULT1B1; enzyme activity, substrate): 0.172 µM
O=[N+]([O-])c1cc[n+]([O-])c2ccccc12  remaining activity (TcPGFS (Trypanosoma cruzi, UniProt Q8I6L9); enzyme activity, inhibitor; 200 µM): 76%
CN(C)C(=O)COC(=O)Cc1ccc(OC(=O)c2ccc(NC(=N)N)cc2)cc1  inhibition (Dipeptidyl peptidase 3 (DPP3, Homo sapiens, UniProt Q9NY33); enzyme activity, inhibitor; 10 µM): 8%
O=C(Nc1cccnn1)N1CCN([C@@H]2CCOc3cc(C(F)(F)F)ccc32)CC1  inhibition (VIPR1; cell-free assay; 20 µM): -11%
N=C(N)c1ccc2cc(OC(=O)c3ccc(N=C(N)N)cc3)ccc2c1  inhibition (Cathepsin S (CTSS, Homo sapiens, UniProt P25774); enzyme activity, inhibitor; 10 µM): 8%
Nc1ncc(-c2nc(N3CCOCC3)nc(N3CCOCC3)n2)c(C(F)F)n1  remaining binding (Uncharacterized serine/threonine-protein kinase SBK3 (SBK3, Homo sapiens, UniProt P0C264); binding, competition with immobilised ligand; 10 µM): 85%
CCN(CC)CCCC[C@H](NC(=O)[C@H](CC(C)C)NC(=O)[C@H](C)NC(=O)[C@H](Cc1ccccc1)NC(=O)c1ccc(C(C)(C)C)cc1)C(=O)N[C@@H](CO)C(=O)OC  remaining binding (VIPR1; ligand displacement, radioligand; 10 µM): 110%
O=C(Nc1cccnc1)N1CCC(Cc2cccc(Oc3ccc(C(F)(F)F)cn3)c2)CC1  kinact/KI (Fatty-acid amide hydrolase 1 (Faah, Rattus norvegicus, UniProt P97612); enzyme activity, inhibitor): 3900 M⁻¹ s⁻¹
CN1CCN(c2cc(-c3ccncc3)c(-c3ccc4ccccc4c3)nn2)CC1  activation (Prokineticin receptor 1 (PROKR1, Homo sapiens, UniProt Q8TCW9); calcium signal, agonist; PK-1; 12.5 µM): -0.3%
Cc1nn(C)cc1-c1nc2c(N3CCN(Cc4ccc(Cl)cc4)CC3)c(Cl)cnc2[nH]1  remaining binding (Wee1-like protein kinase 2 (WEE2, Homo sapiens, UniProt P0C1S8); binding, competition with immobilised ligand; 1 µM): 99%
